In ChEMBL document CHEMBL1240350, “In vitro activity of CEM-101 against Streptococcus pneumoniae and Streptococcus pyogenes with defined macrolide resistance mechanisms” (Antimicrob Agents Chemother, 2010):
≈ marks a conversion by molar mass, not a printed value.

Legend:
Format in all cases: functional
Streptococcus pneumoniae [1] = experiment: Antibacterial activity against Streptococcus pneumoniae harboring erm(A) gene after overnight incubation by agar dilution method
Outline: (§1)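 Clinical isolates collected 1998–2008, with macrolide-resistance genes confirmed by PCR. MICs by agar dilution on Mueller-Hinton agar with 5% sheep blood. Inoculum 10^4 CFU/spot, incubated overnight at 35°C in ambient air. S. pneumoniae ATCC 49619 was the quality-control strain in every run.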

Streptococcus pneumoniae [2] = experiment: Antibacterial activity against penicillin-susceptible Streptococcus pneumoniae after overnight incubation by agar dilution method
Outline: (§2)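 Agar dilution on Mueller-Hinton agar supplemented with 5% sheep blood. Inoculum 10^4 CFU/spot, incubated overnight at 35°C in ambient air. Test strains were clinical pneumococcal isolates. S. pneumoniae ATCC 49619 was included as the quality control strain in each run. MIC range, MIC50 and MIC90 were reported for each susceptibility category.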

Streptococcus pyogenes [3] = experiment: Antibacterial activity against Streptococcus pyogenes harboring erm(B) gene after overnight incubation by agar dilution method; outline: as §1
Streptococcus pyogenes [4] = experiment: Antibacterial activity against macrolide-resistant Streptococcus pyogenes harboring erm(B) gene after overnight incubation by agar dilution method
Outline: (§3)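 Agar dilution MICs on Mueller-Hinton agar with 5% sheep blood. Inoculum 10^4 CFU/spot, incubated overnight at 35°C in ambient air. Clinical S. pneumoniae or group A streptococcal isolates; resistance genotypes (erm(B), erm(A), mef(A)/mef(E)) were assigned by PCR. S. pneumoniae ATCC 49619 served as QC strain in each run. Range, MIC50 and MIC90 reported per phenotype group.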

Streptococcus pyogenes [5] = experiment: Antibacterial activity against Streptococcus pyogenes harboring mef(A) gene after overnight incubation by agar dilution method; outline: as §1
Streptococcus pyogenes [6] = experiment: Antibacterial activity against Streptococcus pyogenes harboring erm(A) gene after overnight incubation by agar dilution method; outline: as §1
Streptococcus pneumoniae [7] = experiment: Antibacterial activity against quinolone-susceptible Streptococcus pneumoniae after overnight incubation by agar dilution method; outline: as §2
Streptococcus pneumoniae [8] = experiment: Antibacterial activity against quinolone-resistant Streptococcus pneumoniae after overnight incubation by agar dilution method; outline: as §2
Streptococcus pneumoniae [9] = experiment: Antibacterial activity against Streptococcus pneumoniae harboring mef(A) gene after overnight incubation by agar dilution method; outline: as §1
Streptococcus pneumoniae [10] = experiment: Antibacterial activity against macrolide-resistant Streptococcus pneumoniae harboring mef(A) gene after overnight incubation by agar dilution method; outline: as §3
Streptococcus pneumoniae [11] = experiment: Antibacterial activity against macrolide-susceptible Streptococcus pneumoniae after overnight incubation by agar dilution method; outline: as §3
Streptococcus pneumoniae [12] = experiment: Antibacterial activity against Streptococcus pneumoniae harboring mutation in 23S rRNA after overnight incubation by agar dilution method; outline: as §1
Streptococcus pyogenes [13] = experiment: Antibacterial activity against macrolide-resistant Streptococcus pyogenes harboring mef(A) gene after overnight incubation by agar dilution method; outline: as §3
Streptococcus pneumoniae [14] = experiment: Antibacterial activity against penicillin-intermediate Streptococcus pneumoniae after overnight incubation by agar dilution method
Outline: (§4)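 Agar dilution on Mueller-Hinton agar supplemented with 5% sheep blood, inoculum 10^4 CFU/spot, read after overnight incubation at 35°C in ambient air. Clinical isolates with defined genotypes; S. pneumoniae ATCC 49619 quality control strain included in each run. MIC50/MIC90 are MICs inhibiting 50% and 90% of isolates.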

Streptococcus pyogenes [15] = experiment: Antibacterial activity against macrolide-susceptible Streptococcus pyogenes after overnight incubation by agar dilution method; outline: as §4
Streptococcus pyogenes [16] = experiment: Antibacterial activity against Streptococcus pyogenes harboring mutation in L4 ribosomal protein after overnight incubation by agar dilution method; outline: as §1
Streptococcus pyogenes [17] = experiment: Antibacterial activity against macrolide-resistant Streptococcus pyogenes harboring erm(A) gene after overnight incubation by agar dilution method; outline: as §3
Streptococcus pneumoniae [18] = experiment: Antibacterial activity against macrolide-resistant Streptococcus pneumoniae harboring erm(B) gene after overnight incubation by agar dilution method; outline: as §3
Streptococcus pneumoniae [19] = experiment: Antibacterial activity against penicillin-resistant Streptococcus pneumoniae after overnight incubation by agar dilution method; outline: as §2
Streptococcus pneumoniae [20] = experiment: Antibacterial activity against macrolide-resistant Streptococcus pneumoniae harboring mutation in L4 ribosomal protein after overnight incubation by agar dilution method; outline: as §3
Streptococcus pneumoniae [21] = experiment: Antibacterial activity against Streptococcus pneumoniae harboring mutation in L4 ribosomal protein after overnight incubation by agar dilution method; outline: as §1
Streptococcus pneumoniae [22] = experiment: Antibacterial activity against Streptococcus pneumoniae harboring erm(B) gene after overnight incubation by agar dilution method; outline: as §1
Streptococcus pneumoniae [23] = experiment: Antibacterial activity against macrolide-resistant Streptococcus pneumoniae harboring erm(B) and mef(A) gene after overnight incubation by agar dilution method; outline: as §3
Streptococcus pneumoniae [24] = experiment: Antibacterial activity against Streptococcus pneumoniae harboring erm(B) and mef(A) gene after overnight incubation by agar dilution method; outline: as §1

SMILES: CC[C@H]1OC(=O)[C@H](C)[C@@H](O[C@H]2C[C@@](C)(OC)[C@@H](O)[C@H](C)O2)[C@H](C)[C@@H](O[C@@H]2O[C@H](C)C[C@H](N(C)C)[C@H]2O)[C@](C)(O)C[C@@H](C)C(=O)[C@H](C)[C@@H](O)[C@]1(C)O [ERYTHROMYCIN]
- MIC (Streptococcus pneumoniae [1]): 2 µg/mL (≈ 2.73 µM)
- MIC50 (Streptococcus pneumoniae [2]): 4 µg/mL (≈ 5.45 µM)
- MIC90 (Streptococcus pneumoniae [2]): > 64 µg/mL
- MIC50 (Streptococcus pyogenes [3]): > 64 µg/mL
- MIC90 (Streptococcus pyogenes [3]): > 64 µg/mL
- MIC50 (Streptococcus pyogenes [4]): > 64 µg/mL
- MIC90 (Streptococcus pyogenes [4]): > 64 µg/mL
- MIC50 (Streptococcus pyogenes [5]): 16 µg/mL (≈ 21.8 µM)
- MIC90 (Streptococcus pyogenes [5]): 32 µg/mL (≈ 43.6 µM)
- MIC50 (Streptococcus pyogenes [6]): 4 µg/mL (≈ 5.45 µM)
- MIC90 (Streptococcus pyogenes [6]): > 64 µg/mL
- MIC50 (Streptococcus pneumoniae [7]): > 64 µg/mL
- MIC90 (Streptococcus pneumoniae [7]): > 64 µg/mL
- MIC50 (Streptococcus pneumoniae [8]): 0.06 µg/mL (≈ 0.0818 µM)
- MIC50 (Streptococcus pneumoniae [9]): 4 µg/mL (≈ 5.45 µM)
- MIC90 (Streptococcus pneumoniae [9]): 32 µg/mL (≈ 43.6 µM)
- MIC50 (Streptococcus pneumoniae [10]): 4 µg/mL (≈ 5.45 µM)
- MIC90 (Streptococcus pneumoniae [10]): 32 µg/mL (≈ 43.6 µM)
- MIC50 (Streptococcus pneumoniae [11]): 0.06 µg/mL (≈ 0.0818 µM)
- MIC90 (Streptococcus pneumoniae [11]): 0.125 µg/mL (≈ 0.17 µM)
- MIC (Streptococcus pneumoniae [12]): 8 µg/mL (≈ 10.9 µM)
- MIC50 (Streptococcus pyogenes [13]): 16 µg/mL (≈ 21.8 µM)
- MIC90 (Streptococcus pyogenes [13]): 32 µg/mL (≈ 43.6 µM)
- MIC50 (Streptococcus pneumoniae [14]): > 64 µg/mL
- MIC90 (Streptococcus pneumoniae [14]): > 64 µg/mL
- MIC50 (Streptococcus pyogenes [15]): 0.06 µg/mL (≈ 0.0818 µM)
- MIC90 (Streptococcus pyogenes [15]): 0.125 µg/mL (≈ 0.17 µM)
- MIC (Streptococcus pyogenes [16]): 2 µg/mL (≈ 2.73 µM)
- MIC50 (Streptococcus pyogenes [17]): 4 µg/mL (≈ 5.45 µM)
- MIC90 (Streptococcus pyogenes [17]): > 64 µg/mL

SMILES: C[C@H]1COc2c(N3CCN(C)CC3)c(F)cc3c(=O)c(C(=O)O)cn1c23.C[C@H]1COc2c(N3CCN(C)CC3)c(F)cc3c(=O)c(C(=O)O)cn1c23.O [LEVOFLOXACIN]
- MIC50 (Streptococcus pneumoniae [18]): 1 µg/mL
- MIC90 (Streptococcus pneumoniae [18]): 2 µg/mL
- MIC50 (Streptococcus pneumoniae [19]): 1 µg/mL
- MIC90 (Streptococcus pneumoniae [19]): 2 µg/mL
- MIC50 (Streptococcus pneumoniae [20]): 1 µg/mL
- MIC90 (Streptococcus pneumoniae [20]): 2 µg/mL
- MIC50 (Streptococcus pneumoniae [2]): 1 µg/mL
- MIC90 (Streptococcus pneumoniae [2]): 16 µg/mL
- MIC50 (Streptococcus pyogenes [3]): 0.5 µg/mL
- MIC90 (Streptococcus pyogenes [3]): 1 µg/mL
- MIC50 (Streptococcus pyogenes [4]): 0.5 µg/mL
- MIC90 (Streptococcus pyogenes [4]): 1 µg/mL
- MIC50 (Streptococcus pyogenes [5]): 0.5 µg/mL
- MIC90 (Streptococcus pyogenes [5]): 1 µg/mL
- MIC50 (Streptococcus pyogenes [6]): 0.5 µg/mL
- MIC90 (Streptococcus pyogenes [6]): 1 µg/mL
- MIC50 (Streptococcus pneumoniae [7]): 1 µg/mL
- MIC90 (Streptococcus pneumoniae [7]): 2 µg/mL
- MIC50 (Streptococcus pneumoniae [8]): 16 µg/mL
- MIC90 (Streptococcus pneumoniae [8]): 16 µg/mL
- MIC50 (Streptococcus pneumoniae [9]): 1 µg/mL
- MIC90 (Streptococcus pneumoniae [9]): 2 µg/mL
- MIC50 (Streptococcus pneumoniae [21]): 1 µg/mL
- MIC90 (Streptococcus pneumoniae [21]): 2 µg/mL
- MIC50 (Streptococcus pneumoniae [10]): 1 µg/mL
- MIC90 (Streptococcus pneumoniae [10]): 2 µg/mL
- MIC50 (Streptococcus pneumoniae [11]): 1 µg/mL
- MIC90 (Streptococcus pneumoniae [11]): 16 µg/mL
- MIC50 (Streptococcus pneumoniae [22]): 1 µg/mL
- MIC90 (Streptococcus pneumoniae [22]): 2 µg/mL
- MIC (Streptococcus pneumoniae [12]): 0.06 µg/mL
- MIC50 (Streptococcus pyogenes [13]): 0.5 µg/mL
- MIC90 (Streptococcus pyogenes [13]): 1 µg/mL
- MIC50 (Streptococcus pneumoniae [14]): 1 µg/mL
- MIC90 (Streptococcus pneumoniae [14]): 2 µg/mL
- MIC50 (Streptococcus pneumoniae [23]): 1 µg/mL
- MIC90 (Streptococcus pneumoniae [23]): 16 µg/mL
- MIC50 (Streptococcus pyogenes [15]): 0.5 µg/mL
- MIC90 (Streptococcus pyogenes [15]): 0.5 µg/mL
- MIC50 (Streptococcus pneumoniae [24]): 1 µg/mL
- MIC90 (Streptococcus pneumoniae [24]): 16 µg/mL
- MIC (Streptococcus pyogenes [16]): 0.5 µg/mL
- MIC50 (Streptococcus pyogenes [17]): 0.5 µg/mL
- MIC90 (Streptococcus pyogenes [17]): 1 µg/mL
